AP complement – alternative pathway complement inhibition, orthogonal assay; AID 1235; 62,000 tested, 0.08% active; inhibition, % at 5 µM; Human serum alternative complement pathway, LPS-coated ELISA, C3 deposition; tested in compound mixtures;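 active = inhibition above 30% in each of the two pooled mixtures holding the compound, so the lower value exceeds 30%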
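Assay system: human serum alternative complement pathway, C3 deposition on LPS-coated wells; Dosing: 5 µM per compound in ten-compound mixtures; Detection: Anti-C3 ELISA, OD 450 nm; Buffer or medium: Mg2+-EGTA GVB++ buffer containing human serum at 1:15 dilution; Timing: 1 h at 37 °C; Replication: two different pools per compound.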
D1 mod – D1 dopamine receptor (human) allosteric modulation; HEK293 D1, CRE-luciferase, dopamine EC30 potentiation; actives deviate in either direction; P21728; B-score at 10 µM; 58,000 tested, 5.9% active;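 active = luminescence count or its row- and column-corrected plate score outside the 99.7% band of the plate's sample wells, on either side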
Target sequence (P21728 whole entry, looked up): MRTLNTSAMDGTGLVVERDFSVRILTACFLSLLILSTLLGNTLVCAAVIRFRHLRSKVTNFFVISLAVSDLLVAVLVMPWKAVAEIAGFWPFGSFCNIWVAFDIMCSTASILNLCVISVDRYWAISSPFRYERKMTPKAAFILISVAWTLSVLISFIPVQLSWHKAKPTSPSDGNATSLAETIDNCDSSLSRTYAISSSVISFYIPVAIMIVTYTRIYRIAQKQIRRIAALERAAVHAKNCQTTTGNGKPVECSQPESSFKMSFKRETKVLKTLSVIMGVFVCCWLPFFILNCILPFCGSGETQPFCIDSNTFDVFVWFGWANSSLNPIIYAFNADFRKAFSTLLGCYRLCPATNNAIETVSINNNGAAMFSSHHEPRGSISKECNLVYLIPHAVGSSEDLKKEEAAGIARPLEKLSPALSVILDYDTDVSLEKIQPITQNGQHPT
M1 antag – M1 muscarinic receptor (rat) antagonism; 64,000 tested, 3.4% active; P08482; B-score at 10 µM; CHO-M1 cells, Fluo-4 calcium, ACh EC80 antagonist mode; active compounds read low;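 active = calcium fluorescence response, raw or row-and-column corrected B-score, differing from the plate sample mean either way at a set confidence level, mostly lower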
M1 agonist – activates the M1 muscarinic receptor. CHO-M1 cells, Fluo-4 calcium fluorescence, agonist mode; active compounds read high. B-score at 10 µM. 64,000 tested, 3% active. AID 626;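 active = fluorescence rise, raw or as B-score row- and column-corrected plate score, outside the 99.7% band of its plate's samples, either direction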
Htt clearance – compounds clearing mutant huntingtin protein. HeLa Exon1htt(103Q)mCFP, aggregate imaging; zero = plate's median compound well. inhibition, % at 1.5 µM. 47,000 tested, 0.42% active. AID 853;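 active = inhibition of aggregate fluorescence above about 70%, also judged a hit by eye on the cell image, limit read from the data, passing the limit was not always enough; inconclusive = no rule stated for this call; inactive = not judged a hit on image review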;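 also: cells exposed to compound for three days before fixation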
D1 PAM confirm – D1 receptor (human) allosteric modulation, confirmed. 2,200 tested, 88% active. luminescence at 10 µM. HEK293 D1 CRE-luciferase, dopamine EC30 potentiation; active compounds read high. shares compounds with D1 mod. AID 642;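 active = luminescence in either of two replicates above the same-plate mean plus 3 SD of the low-dose dopamine control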
D1 no dopamine – D1 (human) signaling in absence of dopamine | shares compounds with D1 mod | HEK293 D1 CRE-luciferase, luminescence, no dopamine; active compounds read high | luminescence at 10 µM | 1,900 tested, 0.8% active | AID 646; in the data active = luminescence above about 3900
Isoprot counter – isoproterenol response counter-screen activity for D1 modulators; shares compounds with D1 mod; HEK293 D1 CRE-luciferase, isoproterenol EC30 counter-screen; calls only at 10 µM; 2,200 tested, 63% active;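 active = luminescence in either replicate above plate mean of wells with a partly effective reference agonist dose plus 3 SD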;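 also: isoproterenol raises cAMP through native beta-adrenoceptor Gs so signal bypasses D1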
Of the large screens only hits and unclear results are named; the others gave an inactive call (follow-up assays come after a bar, where shown). This is a sample that favours compounds with a hit; in the whole collection about 9% have one here.

O=S(=O)(NC1CCCCCC1)c1cccc2cccnc12	D1 mod 5.5 | D1 PAM confirm 9760 | D1 no dopamine inactive | Isoprot counter active
Nc1cc(OC(=O)c2cccs2)nn1S(=O)(=O)c1ccc(F)cc1	none (no result: D1 mod)
COC(=O)C1=C(C)NC(=O)NC1C1CC=CCC1 (centres undefined)	D1 mod 3.3 (no result: M1 antag, M1 agonist) | D1 PAM confirm inactive | D1 no dopamine inactive | Isoprot counter inactive
COc1cccc(-n2nnnc2SCC(=O)c2cc(OC)ccc2OC)c1	D1 mod 4.2 (no result: M1 antag, M1 agonist, Htt clearance) | D1 PAM confirm inactive | D1 no dopamine inactive | Isoprot counter inactive
N#CCCN1CCN(S(=O)(=O)c2ccc(S(=O)(=O)N3CCOCC3)cc2)CC1	none (no result: Htt clearance)
N#Cc1c(N)n(C2CCCCC2)c2nc3ccccc3nc12	D1 mod 3.3 | D1 PAM confirm 10836 | D1 no dopamine inactive | Isoprot counter active
CC1(C)Cc2c(sc3c2c(=N)n(Cc2ccco2)c(=O)n3Cc2ccc(Cl)cc2)CO1	D1 mod 24.5 (no result: Htt clearance) | D1 PAM confirm 24660 | D1 no dopamine inactive | Isoprot counter active
CC1(C)Cc2c(C#N)c(N3CCCC3)nc(-c3ccco3)c2CO1	D1 mod 5.3 (no result: Htt clearance) | D1 PAM confirm 9980 | D1 no dopamine inactive | Isoprot counter inactive
CSc1nc2oc3c(c2c2nncn12)CC(C)(C)SC3	D1 mod 5.7 | D1 PAM confirm 9128 | D1 no dopamine inactive | Isoprot counter inactive
CCOC(=O)c1[nH]cnc1C(=O)Nc1ccccn1	D1 mod 4 | D1 PAM confirm 10664 | D1 no dopamine inactive | Isoprot counter inactive
Cn1c(C(=O)NCC2CCCO2)cc2c(=O)n(C)c3ccccc3c21 (centres undefined)	none (no result: Htt clearance)
CCOC(=O)C1=C(C)NC2=C(C(=O)CC(C)(C)C2)C1c1cccc(C)n1 (centres undefined)	none (no result: Htt clearance)
COCCN1CC(O)=C(c2nc3ccccc3c(=O)[nH]2)C1=N	D1 mod 6.79 (no result: Htt clearance) | D1 PAM confirm inactive | D1 no dopamine inactive | Isoprot counter inactive
Cc1cc2n(n1)C(c1c[nH]c3ccccc13)Nc1ccccc1-2 (centres undefined)	none (no result: Htt clearance)
N#Cc1nc(-c2ccco2)oc1NCc1ccc(F)cc1	D1 mod 6.6 | D1 PAM confirm 12560 | D1 no dopamine inactive | Isoprot counter active
O=C(O)C1C2C=CC(C2)C1C(=O)Nc1ccc(C(=O)N2CCCCC2)cc1 (centres undefined)	none
CCOC(=O)c1c(NC(=O)CN2CCCCC2)sc2c1CCN(C(=O)OCC)C2	D1 mod 3.7 (no result: Htt clearance) | D1 PAM confirm 7072 | Isoprot counter active
Cc1nc2cc(Nc3nnc(-c4ccccc4)c4ccccc34)ccc2n1C	none (no result: AP complement, D1 mod, M1 antag, M1 agonist)
O=C(CCCC1=NS(=O)(=O)c2ccccc2N1)N1CCN(c2ccc(Cl)cc2)CC1	none (no result: Htt clearance)
COc1ccc(C)cc1S(=O)(=O)Nc1ccccc1C	none
CC1=C2C(CCS2(=O)=O)CC2(C1)C(=O)OC(C)(C)OC2=O (centres undefined)	none
CCOC(=O)c1cnc(SC)nc1Sc1ccccc1	none (no result: AP complement, D1 mod, M1 antag, M1 agonist)
Cc1cc(NC(=O)c2sccc2C)n(-c2cccc(Cl)c2)n1	D1 mod 4.87 | D1 PAM confirm 12892 | D1 no dopamine inactive | Isoprot counter active
O=C(NC1CCCCC1)c1cnn2c(C(F)(F)F)cc(-c3ccco3)nc12	D1 mod 5.3 (no result: Htt clearance) | D1 PAM confirm 6744 | D1 no dopamine inactive | Isoprot counter active
CC(C)Nc1nc(C#N)nc(NC(C)C)n1	D1 mod 11.2 | D1 PAM confirm 12292 | Isoprot counter active
O=C(CSCC(=O)N1CCCCC1)OCC(=O)c1c[nH]c2ccccc12	none
CSc1nc2ccccc2n1C(=O)Oc1ccccc1	D1 mod 9.36 (no result: Htt clearance) | D1 PAM confirm 12420 | D1 no dopamine inactive | Isoprot counter active
Cc1cc(C(=O)COC(=O)c2ccc3c(c2)OCO3)c(C)n1Cc1cccs1	none (no result: Htt clearance)
O=C(c1ccc(-c2ccccc2)cc1)N1CCN(C(=O)c2ccco2)CC1	none

Assay outcomes deposited in PubChem BioAssay by several laboratories.
